Screening data as filed in PubChem BioAssay.
Shown are actives, neighbours in structure and some others; about 1.3% of the full set was active somewhere.
RAD52 inh: RAD52 DNA annealing inhibitors, primary screen, biochemical, FRET, single point, set 2; DNA repair protein RAD52 homolog (Homo sapiens), P43351; recombinant RAD52 DNA annealing, FRET fluorescence; inhibition, % at 18.7 µM; hit rate 0.46% among 360,000; AID 651710, 2012;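 active = every replicate showing at least 50% inhibition; inconclusive = mean inhibition at least 50% but not in every replicate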
AF4-AF9 inh: inhibitors of AF4 peptide binding to AF9, primary screen, biochemical, AlphaScreen, biotin-AF4 peptide, FLAG-AF9, single point | Protein AF-9 (Homo sapiens), P42568 | inhibition, % at 10 µM | hit rate 0.47% among 350,000 | AID 651704, 2012;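 active = every replicate reaching a set inhibition limit, whatever the replicate mean, cut at about 25% in these data; inconclusive = mean inhibition reaches that limit but some replicates miss it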;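 also: 0% = plate neutral control median and 100% = total signal loss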
RAD54 inh: inhibitors of human RAD54 branch migration, primary screen, biochemical, fluorescence, single point; RAD54 Holliday junction branch migration, FAM/BHQ fluorescence; inhibition, % at 10.4 µM; hit rate 0.14% among 360,000; AID 602329, 2012;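 active = mean normalized replicate activity at least 40 and at least half of replicates scoring 40 or more; inconclusive = only one of the two criteria met; inactive = mean below 40 and under half of replicates reaching 40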;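 also: 0% = median of neutral control wells and 100% = median of positive control wells; inhibitors cause a drop in the FAM fluorescence signal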
XiGFP reactiv: activators of inactive X chromosome reactivation, primary screen, imaging, XiGFP fibroblasts, GFP high-content imaging, set 2; XiGFP mouse fibroblasts, % GFP-positive cells imaging, 3 d; cells co-treated with 5-aza-dC sensitizer; scaled so ellipticine positive control = 100%; activation, % at 7.58 µM; hit rate 0.055% among 360,000; AID 743238, 2013;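 active = mean normalized replicate activation at least 10% and every replicate at or above 10%; inconclusive = only one of the two criteria met; inactive = mean below 10% and not all replicates reach 10%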;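 also: 0% = median of on-plate neutral control wells and 100% = ellipticine 6 µM median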
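material = 68-5-11 XiGFP fibroblast line | medium = DMEM plus 5-aza-dC sensitizer | schedule = 3 days compound exposure | benchmarks = positive control ellipticine, 6 µM final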
S100A4 inh HTS: inhibitors of S100A4-myosin IIA peptide binding, primary screen, biochemical, fluorescence polarization, TAMRA-MyoIIA peptide | AID 652163, 2013 | hit rate 0.14% among 360,000 | inhibition, % at 10.7 µM;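 active = mean inhibition of at least 70% across replicates, with every replicate also reaching that level; inconclusive = mean inhibition reaches 70% but some replicates fall short; inactive = mean inhibition below 70%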
Target sequence (P26447 whole entry, looked up): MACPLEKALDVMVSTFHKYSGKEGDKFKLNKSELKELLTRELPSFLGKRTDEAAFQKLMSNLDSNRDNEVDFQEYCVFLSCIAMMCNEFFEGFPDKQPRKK
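Material: human S100A4 monomer with TAMRA-labelled myosin IIA peptide; buffer or medium: HEPES pH 7.2 with CaCl2, KCl, NaCl, DTT, Triton; compound dosing: one concentration per compound; schedule: 5 min incubation before reading; benchmarks: neutral control DMSO, positive control TFP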
CASP6 VEID inh: human caspase-6 inhibitors, primary screen, biochemical, VEID-R110 fluorescence, single point, set 2. P55212. purified caspase-6, Z-VEID-R110 cleavage fluorescence. inhibition, % at 12.5 µM. hit rate 0.53% among 350,000. AID 686996, 2013;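 active = mean inhibition across replicates at least about 35%, with every replicate also reaching that limit, limit read from the data; inconclusive = only one of the two criteria met; inactive = neither criterion met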;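 also: 0% = median of neutral control wells and 100% = no fluorescence left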
Target sequence (P55212 24-179 limits assumed): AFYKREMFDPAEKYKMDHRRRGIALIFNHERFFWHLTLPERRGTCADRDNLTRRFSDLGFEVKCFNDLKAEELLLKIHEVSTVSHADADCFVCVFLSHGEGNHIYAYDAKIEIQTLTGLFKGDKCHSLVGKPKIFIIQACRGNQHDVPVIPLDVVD
Target sequence (P55212 194-293 limits assumed): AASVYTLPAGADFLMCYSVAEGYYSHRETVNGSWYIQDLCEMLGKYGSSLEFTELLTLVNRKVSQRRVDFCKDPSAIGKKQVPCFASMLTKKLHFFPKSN
DNA binding: DNA binding of candidate compounds, dose response, artefact control for RAD54 inhibitor project, biochemical, fluorescence polarization, cherry-pick. shares compounds with RAD54 inh. Acridine orange-DNA displacement, 20 min. AC50, µM (titrated, usually from 35 µM), for inactives: at the highest dose activity change, negative = DNA binding. hit rate 8% among 460. AID 651673, 2012;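 active = signal drop giving an AC50 within twice the top valid tested concentration of each sample, actives reach about 35 µM in these data; inactive = activity opposite to expected, plus the rest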;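 also: polarization loss reports compound binding to salmon sperm DNA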
AlphaScreen intf: AlphaScreen signal interference counter-screen, dose response, artefact control, biochemical, cherry-picked samples, luminescence. shares compounds with AF4-AF9 inh. AC50, µM (titrated, usually from 12 µM), inactives show at the top dose activity change, negative = inhibition. hit rate 45% among 530. AID 720494, 2013; cut-off not given, nearly all actives have AC50 up to about 14 µM
* hit, by the source's call.

CC1CN1c1cc2c(c3c1ccn3C)C1CCC2C1 (stereo not drawn) was read as RAD52 inh 2.6, AF4-AF9 inh 39.6*, RAD54 inh -3.5, XiGFP reactiv 0.2, S100A4 inh HTS -7.1 and CASP6 VEID inh 3.8.
`Nc1ccc(C2(c3ccc(N)cc3)CN3CCC2CC3)cc1` gave RAD54 inh 96.2* and DNA binding -0.3%.
CN1CCC(n2nccc2N)CC1 was read as RAD54 inh 10.2.
COC(=O)[C@H]1[C@H](CO)[C@H]2Cn3c(ccc(C4=CCCCC4)c3=O)[C@@H]1N2CC1CC1 was read as RAD52 inh -5.8, AF4-AF9 inh 0.9, RAD54 inh 3.6, XiGFP reactiv 0.5, S100A4 inh HTS 2.7 and CASP6 VEID inh 2.3.
`O=C(Cc1ccccn1)N1CCCCN2[C@H](CO)[C@@H](c3ccc(-c4ccc(F)cc4)cc3)[C@H]2C1` gave RAD52 inh -15.5, AF4-AF9 inh 0.9, RAD54 inh 6.9, XiGFP reactiv 0.4, S100A4 inh HTS 0.0 and CASP6 VEID inh 2.0.
O=[N+]([O-])c1ccc(N(CCO)CCO)c2c1no[n+]2[O-] was read as RAD52 inh -407.8, AF4-AF9 inh 2.1, RAD54 inh -25.4, XiGFP reactiv 0.6, S100A4 inh HTS 15.6 and CASP6 VEID inh -6.0.
For c1cc(-c2ccc(C3[C@H]4CNC[C@@H]3N4CC3CC3)cc2)ccn1 (stereo partly drawn) the results were RAD52 inh 14.0, AF4-AF9 inh 38.5*, XiGFP reactiv 0.0, S100A4 inh HTS 3.6 and CASP6 VEID inh -0.4.
CC(Cc1ccccc1)NCc1ccccc1O (stereo not drawn) was read as RAD52 inh -9.0, AF4-AF9 inh -3.7, RAD54 inh -3.4, XiGFP reactiv -0.1, S100A4 inh HTS -3.7 and CASP6 VEID inh 1.8.
For OCCNCCc1c[nH]c2ccc(OCc3ccccc3)cc12 the results were RAD52 inh -20.8, AF4-AF9 inh 18.6, RAD54 inh -6.4, XiGFP reactiv 0.0, S100A4 inh HTS -3.1 and CASP6 VEID inh -5.6.
Screening Cc1[nH]c2ccc(OCc3ccccc3)cc2c1CCN returned RAD52 inh 26.3, AF4-AF9 inh 40.9*, RAD54 inh 12.8, XiGFP reactiv 0.0, S100A4 inh HTS -6.2, CASP6 VEID inh 14.1 and AlphaScreen intf -20.0%.
For O=C(O)C(Br)CBr (stereo not drawn) the results were RAD52 inh -10.5, RAD54 inh 0.3, S100A4 inh HTS 99.7* and CASP6 VEID inh -3.9.
`CC(Cc1ccccc1)NCC(=O)Nc1cc(N(C)C)nc2ccccc12` (stereo not drawn) gave RAD52 inh 10.8, AF4-AF9 inh 3.5, RAD54 inh inconclusive, XiGFP reactiv 0.0, S100A4 inh HTS -10.3, CASP6 VEID inh -1.9 and DNA binding -1.9%.
`COC(=O)[C@H]1[C@H](CO)[C@H]2Cn3c(ccc(-c4ccccc4)c3=O)[C@@H]1N2S(=O)(=O)c1ccccc1C` gave RAD52 inh 1.5, AF4-AF9 inh 1.5, RAD54 inh 0.2, XiGFP reactiv 0.0, S100A4 inh HTS 0.2 and CASP6 VEID inh 2.1.
For CCNCCNc1ccc([N+](=O)[O-])c2cccnc12 the results were RAD52 inh 5.9, AF4-AF9 inh -1.8, RAD54 inh 55.9*, XiGFP reactiv 0.1, S100A4 inh HTS 6.5, CASP6 VEID inh -3.8 and DNA binding -21.5%.
Screening Cc1c(N=Nc2c(O)[nH]c(=O)[nH]c2=O)c(=O)n(-c2ccccc2)n1C returned RAD52 inh -83.9, AF4-AF9 inh -3.0, XiGFP reactiv 0.4, S100A4 inh HTS 2.0 and CASP6 VEID inh 40.8*.
For CN1CCC(N(C)c2ncnc3ccc(Br)cc23)CC1 the results were RAD54 inh 10.5.
O=C(NC1CN2CCC1CC2)c1cc(Cl)c([N+](=O)[O-])c2nc[nH]c12 (stereo not drawn) was read as RAD54 inh 56.1*, XiGFP reactiv -0.1 and DNA binding -11.7%.
For Cc1ccc(-c2nc(N(C)C3CCN(C)CC3)c3ccccc3n2)cc1 the results were RAD54 inh 96.5* and DNA binding -21.7%.
For CC=Cc1ccc2n(c1=O)C[C@H]1[C@H](CO)[C@@H](C(=O)O)[C@@H]2N1S(=O)(=O)c1ccccc1F (mixture of isomers) the results were RAD52 inh -6.7, AF4-AF9 inh -1.5, RAD54 inh -1.6, XiGFP reactiv 0.0, S100A4 inh HTS -0.8 and CASP6 VEID inh -0.7.
Cc1c(N=Nc2c(O)n(-c3ccc(Br)cc3)c(=O)[nH]c2=O)c(=O)n(-c2ccccc2)n1C was read as RAD52 inh -25.3, AF4-AF9 inh -0.3, RAD54 inh 2.1, XiGFP reactiv -0.1, S100A4 inh HTS 0.6 and CASP6 VEID inh 2.6.
O=C1CNC[C@@H]2[C@@H](c3ccc(Br)cc3)[C@@H](CO)N12 was read as RAD52 inh 1.2, AF4-AF9 inh -4.4, XiGFP reactiv 0.1, S100A4 inh HTS 3.8 and CASP6 VEID inh -0.1.
For COc1cccc(CN2CC3(C2)[C@H](c2ccccc2)[C@H](CO)N3C(=O)Cc2ccccc2)c1 the results were RAD52 inh 0.1, AF4-AF9 inh 2.3, XiGFP reactiv 0.2, S100A4 inh HTS -9.5 and CASP6 VEID inh -1.1.
`COC(=O)[C@H]1[C@H](CO)[C@H]2Cn3c(ccc(-c4ccncc4)c3=O)[C@@H]1N2CCc1ccccc1` gave RAD52 inh -11.7, AF4-AF9 inh -0.1, RAD54 inh 4.9, XiGFP reactiv 0.4, S100A4 inh HTS 8.4 and CASP6 VEID inh -2.3.
For Nc1ccnn1C1CCNCC1 the results were RAD54 inh 93.1* and DNA binding 2.8%.
`CN1CCN(c2ccc([N+](=O)[O-])c3no[n+]([O-])c23)CC1` gave RAD52 inh inactive, AF4-AF9 inh 1.9, RAD54 inh -333.7, XiGFP reactiv 0.6, S100A4 inh HTS 112.5* and CASP6 VEID inh 14.8.
